Bioassay records (PubChem BioAssay)
HCT116 PTEN-null: PTEN-deleted cell growth suppression; HCT116 PTEN-null viability, CellTiter-Glo, 60 h; stronger effect = lower value; viability, % at 10 µM; actives 1.2% (n = 140,000); AID 827;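 active = viability at or below a set limit, 4 SD under the median of all tested compounds, cut at about 3.7% in these data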;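 note: PTEN knockout HCT116 line with beta catenin targeted HCT116 as companion control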
PMI activator: phosphomannose isomerase (human) activation | activation factor at 20 µM | purified human PMI, coupled resazurin fluorescence, 20 min; stronger effect = higher value; 1 = vehicle control, 0 substrate-free wells | actives 0.005% (n = 190,000);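 active = activation factor of 2 or more at 20 µM, relative to plate controls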
Target sequence (P34949 whole entry, looked up): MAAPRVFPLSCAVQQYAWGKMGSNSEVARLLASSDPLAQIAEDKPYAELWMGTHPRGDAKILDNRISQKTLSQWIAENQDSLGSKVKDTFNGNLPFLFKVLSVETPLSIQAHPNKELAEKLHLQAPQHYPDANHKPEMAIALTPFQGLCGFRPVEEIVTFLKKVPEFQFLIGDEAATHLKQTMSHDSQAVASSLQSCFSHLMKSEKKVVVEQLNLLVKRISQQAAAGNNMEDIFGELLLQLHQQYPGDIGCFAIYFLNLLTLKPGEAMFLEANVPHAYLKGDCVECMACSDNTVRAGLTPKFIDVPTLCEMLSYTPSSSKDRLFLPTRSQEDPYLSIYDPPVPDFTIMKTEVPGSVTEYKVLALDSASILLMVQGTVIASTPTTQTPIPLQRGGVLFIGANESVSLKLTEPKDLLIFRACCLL
PMI act hi M6P: increases human PMI activity with near-saturating mannose 6-phosphate | coupled PMI enzyme assay, resazurin fluorescence, 20 min; stronger effect = higher value; 1 = untreated enzyme, 0 = substrate-free blank | activation factor at 20 µM | actives 0.34% (n = 190,000) | AID 1216;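 active = activation factor of 2 or more at 20 µM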
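Material: human phosphomannose isomerase with PGI, G6PDH, diaphorase coupling enzymes / Reagent: Man-6-P substrate 1.0 mM / Dosing: single compound dose of 20 µM, 1% DMSO final / Incubation: enzyme reaction with compound 20 min at room temperature / Signal: resorufin fluorescence (Ex 544/Em 590 nm) from resazurin via diaphorase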
L major viab: Leishmania major promastigote growth inhibition | Leishmania major promastigotes, resazurin fluorescence viability | inhibition, % at 10 µM | actives 9% (n = 200,000); in the data active = inhibition above about 50%;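 note: promastigotes grown with compound for 44 hours at 28 °C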
bCat KO growth: beta-catenin-lacking colon tumor cell growth suppression; viability, % at 10 µM; actives 1.5% (n = 140,000); HCT116 beta-catenin knockout viability, CellTiter-Glo, 60 h; stronger effect = lower value; AID 818;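 active = viability at or under a set limit, the compound median less 4 SD, cut at about 6% in these data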;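 note: 0% = Hyamine 1622 control at 20 µM and 100% = untreated cell control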
* = called active by the depositor; . = not tested or not shown. Sampled rows, rich in hits. Any-hit rate of the full collection: about 9.6%.

SMILES	HCT116 PTEN-null	PMI activator	PMI act hi M6P	L major viab	bCat KO growth
Cc1c(C(=O)NCc2cccnc2)oc2ccc(S(=O)(=O)N3CC(C)CC(C)C3)cc12 (stereo not drawn)	89	0.9	0.9	-2	94
CC(C)c1cccc(C(C)C)c1OCCCCN1CCCC1	89	1.1	1	92*	86
Cc1ccccc1OCC(O)CN1CCN(CCN2C(=O)c3cccc4cccc(c34)C2=O)CC1 (stereo not drawn)	31	1.3	1.2	100*	41
O=C(Nc1ccccc1)Nc1ccc(C(=O)N2CCOCC2)cc1	70	0.9	0.9	-5	85
CCCCCCCCCn1c2c(c(=N)c3c1CCC3)CCC2	1.6*	1	1	100*	1.9*
O=C(COC(=O)c1cccnc1Nc1cccc(C(F)(F)F)c1)NC1CCS(=O)(=O)C1 (stereo not drawn)	65	0.7	0.7	-5	66
COc1ccc(/C=C2/CCOC2=O)cc1	96	0.9	1	-6	96
N#CCCN(Cc1cccnc1)C(=S)Nc1ccccc1Cl	.	0.9	1	23	.
CC(C(=O)Nc1ccccc1)N(c1cccc(Cl)c1)S(C)(=O)=O (stereo not drawn)	.	1.1	1	-4	.
O=C(Nc1ccc2nc3n(c(=O)c2c1)CCCC3)c1cc([N+](=O)[O-])ccc1F	10	0.9	0.9	100*	2.5*
CCOC(=O)CNC1CC(=O)N(c2cccc(Cl)c2)C1=O (stereo not drawn)	90	0.9	0.9	0	89
CC(Nc1nc(N2CCCCC2)nc2ccccc12)c1ccccc1 (stereo not drawn)	4	1	1	100*	4.2*
C#CC[N+](C)(C)CCCCCCCCCCCC	1.7*	1	1	100*	1.4*
O=C(NNc1ccc(O)cc1)c1ccc(Br)cc1	.	1.5	2.2*	98*	.
O=C(Oc1ccc(NC2=C(Cl)C(=O)c3ccccc3C2=O)cc1)c1ccc([N+](=O)[O-])cc1	1.1*	1	0.7	8	0.9*
Cc1cc(OCC(=O)Nc2ccc(S(=O)(=O)NC3=NCCCCC3)cc2)c(C(C)C)cc1Cl	96	0.9	1	71*	103
CCCCn1nnc(NC(=O)CC23CC4CC(CC(C4)C2)C3)n1	79	0.9	1	3	79
COc1ccc(-c2onc(C)c2-c2cnn(-c3ccccc3)c2)c(O)c1C	.	0.9	0.8	84*	.
CCOCCCn1c(SC(C(=O)Nc2cc(C)ccc2C)c2ccccc2)nnc1-c1ccc(Cl)cc1 (stereo not drawn)	59	0.9	0.9	61*	53
O=C(CSc1ncc(-c2ccccc2)n1-c1ccccc1)NCc1ccco1	88	0.8	0.9	3	88
O=C(CNC(=O)c1cnccn1)Nc1ccc(F)c(F)c1F	106	1	0.9	-4	101
COc1cc(C(=O)N(Cc2cc3cc(C)ccc3[nH]c2=O)CC2CCCO2)cc(OC)c1OC (stereo not drawn)	97	1	1	0	112
CCN1CCN(C(=O)C2c3cc(OC)c(OC)cc3C(=O)N(C)C2c2ccc(SC)cc2)CC1 (stereo not drawn)	94	0.9	0.9	76*	89
O=C(/C=C/c1ccc(Cl)cc1)Nc1nccs1	.	0.9	0.9	9	.
O=C(Nc1ccccc1N1CCOCC1)c1cccc(NS(=O)(=O)c2ccc(F)c(F)c2)c1	.	0.8	0.8	70*	.
SMILES	HCT116 PTEN-null	PMI activator	PMI act hi M6P	L major viab	bCat KO growth
Cc1ccc(N2CCN(c3ccc(C)cc3)C2c2ccncc2)cc1	89	0.9	1	92*	103
O=C(Cn1[nH]c(=O)c2ccccc2c1=O)N1CC=C(c2ccccc2)CC1	93	1	1	4	72
COc1ccc(C2NC(c3ccc(OC)cc3)C(c3ccccc3)C(=O)C2c2ccccc2)cc1 (stereo not drawn)	67	0.8	0.9	98*	81
Cc1nc([N+](=O)[O-])c(Br)n1CC(=O)c1ccc(F)cc1	.	1.1	1.1	89*	.
Cc1cc([N+](=O)[O-])nn1CC(=O)NCc1ccco1	99	1.1	1	50*	94
CCOC(=O)CCC(=O)N1CCNC(=O)C1	98	0.9	0.9	-6	88
COc1ccc(C2NC(c3ccc(OC)cc3)C([N+](=O)[O-])C(C)(C)C2[N+](=O)[O-])cc1 (stereo not drawn)	.	0.9	0.9	-1	.
CC(C)(C)C(=O)/C=c1\[nH]c(=O)/c(=C\c2ccc(C#N)cc2)s1	30	1	1	60*	29
Cc1cccc(OCC(=O)Nc2ccc3c(c2)OCO3)c1C	92	0.9	0.9	73*	94
CN(C(=O)COC(=O)c1ccc2[nH]c3c(c2c1)CCCC3)C1CCS(=O)(=O)C1 (stereo not drawn)	.	0.9	0.9	37	.
Cc1cccc(C)c1NC(=O)CSc1nnc(C)c(=O)[nH]1	.	1.1	1	66*	.
O=C1CCCC(=O)N1c1ccc(N2CCN(c3ccccc3)CC2)c([N+](=O)[O-])c1	107	1.1	1	-8	104
CCCN1C(=O)/C(=C/c2ccc3c(c2)OCO3)NC1=S	.	1.1	1.1	3	.
COc1ccc(F)cc1C(=O)C1CCCN(Cc2cn(C)c3ccccc23)C1 (stereo not drawn)	.	0.9	1	90*	.
Cc1cc(Br)c(Cl)cc1NC(=O)CN1C(=O)C2C3CC(c4ccccc4)C(C3)C2C1=O (stereo not drawn)	22	1	0.9	84*	28
CCC(c1nnnn1C(C)(C)C)N(Cc1ccco1)Cc1cc2cccc(C)c2[nH]c1=O (stereo not drawn)	79	1	1	62*	74
CCN(CC)C(=O)c1[nH]cnc1C(=O)N[C@@H](C)C(=O)OC(C)(C)C	.	1	1.1	-12	.
CCn1c2ccccc2c2cc(N)ccc21	69	1	0.6	78*	64
CCOC(=O)C(Oc1ccc2c(-c3ccccc3)cc(=O)oc2c1C)c1ccccc1 (stereo not drawn)	59	0.8	0.9	100*	71
CN1CCc2c(c3ccccc3n2C)C1	98	1	1	-2	89
COc1cc(/C=N/N=C(/N)c2nonc2N)cc(Br)c1OCc1ccccc1C	22	0.9	0.9	75*	21
Cc1cc2nsnc2c(S(=O)(=O)NCC(=O)O)c1C	.	0.9	0.9	-7	.
O=c1c2ccc([N+](=O)[O-])cc2ncn1Cc1ccccc1C(F)(F)F	.	1	0.9	-2	.
COC(=O)c1ccc(NC(=O)Cn2nnc(-c3cccs3)n2)cc1	.	1.1	1.1	-6	.
O=C(CCCc1cccs1)Nc1nc(-c2ccc(F)cc2)cs1	90	1	1.1	26	96
CN1c2ccccc2N(C)C1(C)c1cccc2ccccc12	5	0.7	1	35	7
